Data on one compound can be found in ChEMBL document CHEMBL1240328, “Selective compounds define Hsp90 as a major inhibitor of apoptosis in small-cell lung cancer” (Nat Chem Biol, 2007).

Structures are written as SMILES. Calls of active or inactive are those of the source. The rule behind the calls is not given here.

Experiment [1] has as its target Heat shock protein HSP 90-beta (Homo sapiens) (UniProt P08238). Put plainly: Inhibition of HSP90-mediated antiapoptotic activity in human NCI-H526 cells assessed as subG1 accumulation at 15 uM after 72 hrs by propidium iodide staining-based flow cytometry. The format is cell-based. An outline of the steps:
(§1)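 SCLC cells treated for 72 h with graded doses. Mitochondrial membrane potential read by flow cytometry after JC-1 staining, with green-only emission indicating depolarization. Sub-G1 DNA content read after propidium iodide staining. CCCP used as positive control. n = 3 repeat experiments.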

The next experiment concerns SK-BR-3. Put plainly: Inhibition of HSP70-mediated antiapoptotic activity in human SKBR3 cells assessed as release of Apaf-1 from chaperon complex after 24 hrs by Western blot analysis. The format is cell-based. An outline of the steps:
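SKBr3 cells were treated for 24 h. Lysates were probed by western blot for caspase-3 and PARP cleavage. Apaf-1 complexes were pulled down with Apaf-1 antibody (with control IgG) and immunoblotted.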
A general note: Immunoblotting shows a protein as a band on a membrane.

Experiment [2] deals with Heat shock protein HSP 90-beta (Homo sapiens) (UniProt P08238). Put plainly: Effect on HSP90-mediated Bcl-XL expression in human NCI-H526 cells at 25 uM after 24 hrs by Western blot analysis. Type of experiment: cell-based. An outline of the steps: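 NCI-H526 cells were exposed for 24 h to drug or DMSO vehicle. Lysates were made in 50 mM Tris pH 7.4, 150 mM NaCl, 1% NP-40 and quantified by BCA. Western blot used 20–100 µg protein per lane, with β-actin as loading control.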

For experiment [3] the target is unchanged. Put plainly: Inhibition of HSP90-mediated antiapoptotic activity in human SKBR3 cells assessed as induction of caspase-3 cleavage at 20 uM after 24 hrs by Western blot analysis. As to conditions: SK-BR-3. The format is cell-based. In a few lines: (§2)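 SKBr3 cells at 60–70% confluence were exposed to drug or DMSO vehicle. Lysis was in 50 mM Tris pH 7.4, 150 mM NaCl, 1% NP-40, with protein measured by BCA. Lysates of 20–100 µg were run on SDS-PAGE, blotted to nitrocellulose, probed with primary antibodies and detected with a peroxidase-conjugated secondary (1:5,000). Loading was checked with β-actin or PI(3)K p85.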

Experiment [4] shares this target. Put plainly: Inhibition of HSP90-mediated antiapoptotic activity in human NCI-H526 cells assessed as disruption of protein-Apaf-1 complex at 20 uM after 24 hrs by Western blot analysis. The format is cell-based. An outline of the steps:
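NCI-H526 cells treated for 24 h with vehicle or inhibitors (20 µM or 50 µM). Proteins isolated with Apaf-1-specific antibody and whole lysates analysed by western blot. n = 3.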

For experiment [5] the target is unchanged. Put plainly: Inhibition of HSP90-mediated antiapoptotic activity in human NCI-H526 cells assessed as induction of caspase-3 cleavage at 10 uM after 72 hrs by fluorescence assay in presence of caspase-9 inhibitor Z-LEHD-FMK. The format is cell-based.
For experiment [6] the target is unchanged. Put plainly: Inhibition of HSP90-mediated antiapoptotic activity in human NCI-H526 cells assessed as induction of Akt degradation at 20 uM after 24 hrs by Western blot analysis. The format is cell-based.
For experiment [7] the target is unchanged. Put plainly: Inhibition of HSP90-mediated antiapoptotic activity in human SKBR3 cells assessed as induction of cell growth arrest at 100 uM after 24 hrs by propidium iodide staining-based flow cytometry. The following applies: SK-BR-3.
In another experiment the test system is NCI-H526. Put plainly: Inhibition of HSP70-mediated antiapoptotic activity in human NCI-H526 cells assessed as release of Apaf-1 from chaperon complex after 24 hrs by Western blot analysis. The format is cell-based. In a few lines:
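NCI-H526 cells were treated for 24 h. PARP and caspase-3 cleavage were read by western blot of lysates in Tris/NaCl/NP-40 buffer. Apaf-1 complexes were immunoprecipitated with Apaf-1 antibody, using control IgG, then blotted.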

Experiment [8] addresses Heat shock protein HSP 90-beta (Homo sapiens) (UniProt P08238). Put plainly: Inhibition of HSP90-mediated antiapoptotic activity in human NCI-H526 cells assessed as subG1 accumulation at 5 uM after 72 hrs by propidium iodide staining-based flow cytometry. The format is cell-based. An outline of the steps: as §1
(A flow cytometer gives signals particle by particle.)

The target is the same in experiment [9]. Put plainly: Inhibition of HSP90-mediated antiapoptotic activity in human MCF7 cells assessed as induction of cell growth arrest at 20 uM after 24 hrs by propidium iodide staining-based flow cytometry.
Experiment [10] shares this target. Put plainly: Inhibition of HSP90-mediated antiapoptotic activity in human SKBR3 cells assessed as induction of caspase-9 cleavage at 400 uM after 24 hrs by Western blot analysis. The format is cell-based. As to conditions: SK-BR-3. An outline of the steps: as §2
Experiment [11] has the same target. Put plainly: Inhibition of HSP90-mediated antiapoptotic activity in human NCI-N417 cells assessed as subG1 accumulation at 5 uM after 72 hrs by propidium iodide staining-based flow cytometry. Type of experiment: cell-based. The following applies: NCI-H417. In a few lines: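 Asynchronously growing cells were treated with compound, stained with propidium iodide and analysed by flow cytometry. The read-out was the percentage of cells with sub-G1 DNA content.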

The target is the same in experiment [12]. Put plainly: Inhibition of HSP90-mediated antiapoptotic activity in human NCI-H526 cells assessed as reduction in BAD phosphorylation at 50 uM after 24 hrs by Western blot analysis. Type of experiment: cell-based.

Sequence of Heat shock protein HSP 90-beta (Homo sapiens) (P08238 whole entry): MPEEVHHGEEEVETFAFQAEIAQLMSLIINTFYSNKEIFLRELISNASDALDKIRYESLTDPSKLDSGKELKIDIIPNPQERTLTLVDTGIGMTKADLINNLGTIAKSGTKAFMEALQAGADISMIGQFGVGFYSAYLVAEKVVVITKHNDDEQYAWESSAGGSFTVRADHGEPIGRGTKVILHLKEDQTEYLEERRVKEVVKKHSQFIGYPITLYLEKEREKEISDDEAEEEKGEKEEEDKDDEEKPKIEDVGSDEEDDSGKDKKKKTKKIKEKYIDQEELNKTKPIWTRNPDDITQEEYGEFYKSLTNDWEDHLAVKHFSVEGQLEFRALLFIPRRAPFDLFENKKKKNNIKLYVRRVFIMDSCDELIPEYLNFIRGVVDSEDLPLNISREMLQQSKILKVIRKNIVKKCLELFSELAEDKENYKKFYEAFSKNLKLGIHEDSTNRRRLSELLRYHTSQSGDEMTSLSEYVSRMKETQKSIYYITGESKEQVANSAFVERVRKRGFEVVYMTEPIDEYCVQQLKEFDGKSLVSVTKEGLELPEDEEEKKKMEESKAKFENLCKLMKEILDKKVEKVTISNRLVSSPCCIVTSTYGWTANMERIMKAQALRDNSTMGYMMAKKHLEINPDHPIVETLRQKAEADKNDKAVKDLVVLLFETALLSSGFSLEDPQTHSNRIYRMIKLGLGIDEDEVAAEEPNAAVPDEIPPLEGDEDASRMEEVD

Regarding `O=CN1CC/C(=C/c2ccc3c(c2)OCO3)C1=O`, the result in experiment [1], in experiment [2], in experiment [3], in experiment [4], in experiment [5] and in experiment [6] was inactive. Further, the outcome in experiment [8], in [9], in [10], in experiment [11] and in experiment [12] was inactive. The inhibition entry in the experiment with SK-BR-3 and with NCI-H526 was “inactive” throughout. The result in experiment [7] was Active.
